Test results as given in ChEMBL document CHEMBL3865834, “Dihydrobenzofuran Neolignanamides: Laccase-Mediated Biomimetic Synthesis and Antiproliferative Activity” (J Nat Prod, 2016).

Experiments:
[1] = Lipophilicity of the compound assessed as capacity factor by HPLC analysis; format: physicochemical
Summary of the method: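 Reversed-phase C18 HPLC (4.6 × 250 mm, 5 μm), 1 mL/min, acidified acetonitrile gradient 20→80% B over 30 min, diode-array detection. Capacity factor K = (tR − t0)/t0, where t0 is the retention time of the AA standard.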

[2] = Growth inhibition of human PC3 cells measured after 72 hrs by MTT assay; format: functional; conditions: PC-3, 72 h
Summary of the method: (§1)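 Cells plated at (2.5−3.0) × 10^3 per 0.33 cm2, treated after 24 h with 0.01−100 μM (final) for 3 days at 37 °C, 5% CO2; controls got 0.5−1% DMSO. MTT read at 570 nm, 6−8 wells per value.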

[3] = Growth inhibition of human Caco2 cells measured after 72 hrs by MTT assay; format: functional; conditions: Caco-2, 72 h; summary of the method: as §1
[4] = Growth inhibition of human MCF7 cells measured after 72 hrs by MTT assay; format: functional; conditions: MCF7, 72 h; summary of the method: as §1
[5] = Cell cycle arrest in human Caco2 cells assessed as accumulation at G0/G1 phase at 100 uM measured after 24 to 36 hrs by propidium iodide staining-based flow cytometry (reference value: 51.1%); format: functional; conditions: Caco-2
Summary of the method: (§2)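 Caco-2 cells grown in six-well plates, treated 24–36 h, compared with vehicle-treated cells. Harvested by trypsinization, PBS-washed, fixed in 70% ethanol at 4 °C for at least 30 min. Then RNase A for 1 h at 37 °C, propidium iodide (final 50 μg/mL) for 1 h at 37 °C, and analysed by flow cytometry. Means of three independent experiments.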

Caco-2 [6] = experiment: Induction of apoptosis in human Caco2 cells assessed as viable cells at 100 uM measured after 24 hrs by Alexa Fluor 488 Annexin V/propidium iodide staining-based flow cytometry (reference value: 95.1%); format: functional; conditions: Caco-2, 24 h, read-out: Activity
Caco-2 [7] = experiment: Induction of apoptosis in human Caco2 cells assessed as late apoptotic cells at 100 uM measured after 24 hrs by Alexa Fluor 488 Annexin V/propidium iodide staining-based flow cytometry (reference value: 1.8%); format: functional
[8] = Cell cycle arrest in human Caco2 cells assessed as accumulation at sub-G1 phase at 100 uM measured after 24 to 36 hrs by propidium iodide staining-based flow cytometry; format: functional; conditions: Caco-2; summary of the method: as §2
[9] = Cell cycle arrest in human Caco2 cells assessed as accumulation at S-phase at 100 uM measured after 24 to 36 hrs by propidium iodide staining-based flow cytometry (reference value: 18 to 19.5%); format: functional; conditions: Caco-2; summary of the method: as §2
[10] = Cell cycle arrest in human Caco2 cells assessed as accumulation at G2-phase at 100 uM measured after 24 to 36 hrs by propidium iodide staining-based flow cytometry (reference value: 28%); format: functional; conditions: Caco-2; summary of the method: as §2
Caco-2 [11] = experiment: Induction of apoptosis in human Caco2 cells assessed as necrotic cells at 100 uM measured after 24 hrs by Alexa Fluor 488 Annexin V/propidium iodide staining-based flow cytometry (reference value: […]); format: functional
Caco-2 [12] = experiment: Induction of apoptosis in human Caco2 cells assessed as early apoptotic cells at 100 uM measured after 24 hrs by Alexa Fluor 488 Annexin V/propidium iodide staining-based flow cytometry (reference value: 3.9%); format: functional

## Cc1ccc(CNC(=O)/C=C/c2ccc3c(c2)[C@@H](C(=O)NCc2ccc(C)cc2)[C@H](c2ccc(O)cc2)O3)cc1 (racemic)
[1]
  K: 8.36

## COc1cc([C@@H]2Oc3c(OC)cc(/C=C/C(=O)NCCc4ccc(O)cc4)cc3[C@H]2C(=O)NCCc2ccc(O)cc2)ccc1O (racemic) [GROSSAMIDE]
[2]
  GI50: 21 µM
[1]
  K: 2.32
[3]
  GI50: > 100 µM
[4]
  GI50: 24 µM

## O=c1[nH]cc(F)c(=O)[nH]1 [FLUOROURACIL]
[5]
  Activity: 50.1%
Caco-2 [6]
  viability at 100 µM: 36.8%
Caco-2 [7]
  Activity: 5.3%
[8]
  Activity: 10.4%
[9]
  Activity: 37.5 to 39.8%
[10]
  Activity: 1.9%
Caco-2 [11]
  Activity: 0.3%
[2]
  GI50: 4.1 to 6.3 µM
Caco-2 [12]
  Activity: 56.2%
[3]
  GI50: 3.3 to 4.2 µM
[4]
  GI50: 3.6 to 3.8 µM

## Cc1ccc(CNC(=O)/C=C/c2cc(O)c3c(c2)[C@@H](C(=O)NCc2ccc(C)cc2)[C@H](c2ccc(O)c(O)c2)O3)cc1 (racemic)
[1]
  K: 7.89

## COc1cc([C@@H]2Oc3c(OC)cc(/C=C/C(=O)NCc4cc(OC)c(OC)c(OC)c4)cc3[C@H]2C(=O)NCc2cc(OC)c(OC)c(OC)c2)ccc1O (racemic)
[1]
  K: 6.32

## COc1cc(CNC(=O)/C=C/c2cc(O)c3c(c2)[C@@H](C(=O)NCc2cc(OC)c(OC)c(OC)c2)[C@H](c2ccc(O)c(O)c2)O3)cc(OC)c1OC (racemic)
[1]
  K: 5.69

## O=C(/C=C/c1ccc2c(c1)[C@@H](C(=O)NCCc1ccc(O)cc1)[C@H](c1ccc(O)cc1)O2)NCCc1ccc(O)cc1 (racemic)
[2]
  GI50: 26 µM
[1]
  K: 5.2
[3]
  GI50: 28.9 µM
[4]
  GI50: 33.2 µM

## COc1cc([C@@H]2Oc3c(OC)cc(/C=C/C(=O)NCc4ccc(C)cc4)cc3[C@H]2C(=O)NCc2ccc(C)cc2)ccc1O (racemic)
[1]
  K: 8.45

## COc1cc(CNC(=O)/C=C/c2ccc3c(c2)[C@@H](C(=O)NCc2cc(OC)c(OC)c(OC)c2)[C@H](c2ccc(O)cc2)O3)cc(OC)c1OC (racemic)
[1]
  K: 6.35

## O=C(/C=C/c1cc(O)c2c(c1)[C@@H](C(=O)NCCc1ccc(O)cc1)[C@H](c1ccc(O)c(O)c1)O2)NCCc1ccc(O)cc1 (racemic)
[2]
  GI50: 66 µM
[1]
  K: 0.56
[3]
  GI50: > 10 µM
[4]
  GI50: 39.7 µM
